These results are taken from ChEMBL document CHEMBL4049428, “Exploring Derivatives of Quinazoline Alkaloid l-Vasicine as Cap Groups in the Design and Biological Mechanistic Evaluation of Novel Antitumor Histone Deacetylase Inhibitors” (J Med Chem, 2017).

One test addresses Histone deacetylase 1 (Homo sapiens, UniProt Q13547). The test can be described thus: Inhibition of HDAC 1 in human HeLa nuclear extract using HDAC substrate-3 measured after 60 mins by fluorometric analysis.
The test system of the next test is A549. The test can be described thus: Cytotoxicity against human A549 cells assessed as growth inhibition at 10 uM after 48 hrs by MTT assay. It is filed as functional. The conditions noted are these: A549, 48 h, read-out: GI. An outline of the steps: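 MTT assay, 48 h exposure; adherent lines seeded 12 h and suspension lines 4 h before compound. Media: RPMI-1640/10% FCS (THP-1, HL-60, Colo-205, Caco-2, A549), DMEM/10% FCS (A549, MIAPaCa-2, MCF-7). MTT 4 h, formazan dissolved in DMSO, absorbance 570 nm. Mean ± S.D of three experiments in triplicate; SAHA 5 µM reference.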

In test [1] the test system is MOLT-4. The test can be described thus: Induction of mitochondrial membrane potential loss in human MOLT4 cells at 0.125 uM measured after 48 hrs by Rh123 dye-based flow cytometric analysis (reference value: 9.6%). In kind it is functional. In a few lines: (§1)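 Cells seeded in 6-well plates 2-4 h, then 48 h with compound; Rh-123 1 µM added for the final half hour; cells centrifuged, washed twice in PBS, resuspended in PBS, and Ψm loss quantified by flow cytometry as percentage of cells.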

The test system of test [2] is HL-60. The test can be described thus: Induction of reactive oxygen species in human HL60 cells at 10 uM measured after 48 hrs by H2DCFDA dye-based flow cytometric analysis (reference value: 0.4%). In kind it is functional.
The subject of test [3] is HL-60. The test can be described thus: Induction of mitochondrial membrane potential loss in human HL60 cells assessed as intact mitochondrial membrane potential at 10 uM measured after 48 hrs by Rh123 dye-based flow cytometric analysis (reference value: 91.3%). It is filed as functional. In a few lines:
as §1

Test [4] has as its system HL-60. Description: Induction of mitochondrial membrane potential loss in human HL60 cells at 1 uM measured after 48 hrs by Rh123 dye-based flow cytometric analysis (reference value: 5.6%). It is filed as functional. An outline of the steps:
as §1

The next test deals with MCF7. The test can be described thus: Cytotoxicity against human MCF7 cells assessed as growth inhibition after 48 hrs by MTT assay. In kind it is functional, cell-based. The note with it: MCF7, 48 h.
Test [5] relates to MOLT-4. The test can be described thus: Induction of reactive oxygen species in human MOLT4 cells at 0.125 uM measured after 48 hrs by H2DCFDA dye-based flow cytometric analysis (reference value: 1.1%). In kind it is functional.
Test [6] deals with MOLT-4. Description: Induction of mitochondrial membrane potential loss in human MOLT4 cells at 10 uM measured after 48 hrs by Rh123 dye-based flow cytometric analysis (reference value: 9.6%). In kind it is functional. In a few lines:
as §1

For test [7], the system named is MOLT-4. Description: Induction of mitochondrial membrane potential loss in human MOLT4 cells assessed as intact mitochondrial membrane potential at 5 uM measured after 48 hrs by Rh123 dye-based flow cytometric analysis (reference value: 90.4%). In kind it is functional. In a few lines: as §1
Test [8] concerns MOLT-4. The test can be described thus: Induction of reactive oxygen species in human MOLT4 cells at 1 uM measured after 48 hrs by H2DCFDA dye-based flow cytometric analysis (reference value: 1.1%). In kind it is functional.

Molecules are shown by their SMILES.

Histone deacetylase 1, sequence (Q13547 whole entry): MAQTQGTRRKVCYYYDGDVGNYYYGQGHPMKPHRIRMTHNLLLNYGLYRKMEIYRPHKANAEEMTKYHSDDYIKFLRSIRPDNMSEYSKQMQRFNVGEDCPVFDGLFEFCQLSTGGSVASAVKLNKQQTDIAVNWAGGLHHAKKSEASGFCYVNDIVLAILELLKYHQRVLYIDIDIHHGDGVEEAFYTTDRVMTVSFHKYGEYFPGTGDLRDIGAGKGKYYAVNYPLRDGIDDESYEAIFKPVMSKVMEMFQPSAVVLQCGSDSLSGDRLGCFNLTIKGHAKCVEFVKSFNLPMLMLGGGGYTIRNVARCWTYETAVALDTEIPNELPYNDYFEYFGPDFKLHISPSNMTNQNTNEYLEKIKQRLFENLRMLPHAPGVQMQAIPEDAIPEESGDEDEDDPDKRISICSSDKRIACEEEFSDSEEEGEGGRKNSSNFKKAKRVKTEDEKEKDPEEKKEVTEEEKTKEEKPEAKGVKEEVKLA

Consider `O=C(CCCCCCC(=O)Nc1ccccc1CN1CC[C@H](O)C1)NO`, for which the IC50 against Histone deacetylase 1 came out at 415 nM; in the test with MCF7, 1500 nM. Further, in the test with A549, the inhibition of growth at 10 µM was 84%. In addition, the Activity is recorded as 2.4% in the test with MOLT-4 [1]; 0.1% with HL-60 [2]; 54.7% in the test with HL-60 [3]; 6.2% in the test with HL-60 [4]; 1.3% in the test on MOLT-4 [5]; 67.5% with MOLT-4 [6]. For the same molecule, the Activity with MOLT-4 [7] is 42.5%; in the test with MOLT-4 [8], 1.1%.
